In ChEMBL document CHEMBL3351317 (J Med Chem, 2014):

How the values were obtained:
[1] = Distribution coefficient, log D between 1-octonol and aqueous phosphate buffer at pH 7.4; assay type: physicochemical; conditions: 1-octanol/aqueous phosphate buffer
Method in brief: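 logD measured as distribution between 1-octanol and aqueous phosphate buffer, pH 7.4.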

[2] = Intrinsic clearance in rat hepatocytes assessed per million cells; assay type: ADME, cell-based, Hepatocyte; conditions: read-out: CLH

logD [1]	hepatocyte CLint [2] [µL/min/1e6 cells]	Structure (SMILES)
3.4		C[C@@H]1CN(c2nc(C(F)(F)F)no2)CCN1c1ncc(OCc2ccc(N=S(C)(C)=O)cc2F)cn1
3.4		C[C@@H]1CN(c2nc(C(F)(F)F)no2)CCN1c1ncc(OCc2ccc(C[S+](C)[O-])cc2F)cn1 (stereo partly specified)
2.6		C[C@@H]1CN(c2nnc(C(F)(F)F)o2)CCN1c1ncc(OCc2ccc(S(C)(=O)=O)cc2C#N)cn1
3		C[C@@H]1CN(c2nnc(C(F)(F)F)o2)CCN1c1ncc(OCc2ccc(S(C)(=O)=O)cc2F)cn1
2.6		C[C@@H]1CN(c2nnc(C(F)(F)F)o2)CCN1c1ncc(OCc2ccc(CS(C)(=O)=O)cc2)cn1
2.9	9	C[C@@H]1CN(c2nnc(C(F)(F)F)o2)CCN1c1ncc(OCc2ccc(CS(C)(=O)=O)cc2F)cn1
3		C[C@@H]1CN(C(=O)OC2(C(F)(F)F)COC2)CCN1c1ncc(OCc2ccc(S(C)(=O)=O)cc2F)cn1
2.1		C[C@@H]1CN(c2nnc(C(F)(F)F)o2)CCN1c1ncc(OCc2ccc(CS(C)(=N)=O)cc2F)cn1 (stereo partly specified)
3.7		C[C@@H]1CN(C(=O)OC2(C(F)(F)F)COC2)CCN1c1ncc(OCc2ccc(OS(C)(=O)=O)cc2F)cn1
3.4		CC(C)c1noc(N2CCN(c3ncc(OCc4ccc(S(C)(=O)=O)cc4F)cn3)[C@H](C)C2)n1
